The values below come from ChEMBL document CHEMBL1158040, “Biological activities and 3D QSAR studies of a series of Delisea pulchra (cf. fimbriata) derived natural products” (J Nat Prod, 2006).

The subject of data set [1] is Bacillus subtilis. Description: Antimicrobial activity against Bacillus subtilis at 10 ug. The class given is functional, organism-based. The method in brief:
(§1)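 Direct bioautography: each compound is spotted onto TLC plates and the solvent evaporated. The test organism is then grown directly on the plate. Growth inhibition is scored at the spot as active (+) or very active (++). Where a number is given, it is the radius in mm of the inhibition zone around the spot.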

In data set [2] the test system is Bacillus subtilis. The experiment in a line: Antimicrobial activity against Bacillus subtilis at 5 ug. The class given is functional, organism-based. The method in brief: as §1
Data set [3] concerns Plasmodium falciparum. Description: Antimalarial activity against chloroquine-sensitive Plasmodium falciparum D6. The class given is functional, organism-based. The method in brief: (§2)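 In vitro growth inhibition of Plasmodium falciparum clones D6 (chloroquine-sensitive) and W2 (chloroquine-resistant); IC50 reported in μg/mL.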
For data set [4], the system named is Escherichia coli. Description: Antimicrobial activity against Escherichia coli at 0.1 ug. The class given is functional, organism-based. The method, boiled down: as §1
Data set [5] deals with Penicillium oxalicum. The experiment in a line: Antimicrobial activity against Penicillium oxalicum at 5 ug. Conditions: read-out: IZ. The class given is functional. The method in brief: as §1
In data set [6] the test system is Micrococcus luteus. The experiment in a line: Antimicrobial activity against Micrococcus luteus at 10 ug. The class given is functional, organism-based. The method in brief: as §1
Data set [7] relates to Penicillium oxalicum. The experiment in a line: Antimicrobial activity against Penicillium oxalicum at 10 ug. The class given is functional. Particulars: read-out: IZ. The method in brief:
as §1

Data set [8] deals with Human immunodeficiency virus type 1 reverse transcriptase (Human immunodeficiency virus 1) (UniProt Q72547). Description: Inhibition of HIV1 RT at 200 uM. The method in brief:
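HIV-1 reverse transcriptase inhibition was measured in an ELISA-based system.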

The subject of data set [9] is Micrococcus luteus. Description: Antimicrobial activity against Micrococcus luteus at 5 ug. The class given is functional, organism-based. The method in brief: as §1
In data set [10] the test system is KB. The experiment in a line: Cytotoxicity against human KB cells. Conditions: read-out: ED50 (the source's name). The class given is functional.
For data set [11], the system named is Micrococcus luteus. The experiment in a line: Antimicrobial activity against Micrococcus luteus at 1 ug. The class given is functional, organism-based. The method, boiled down: as §1
In the next data set the test system is LNCaP. The experiment in a line: Cytotoxicity against human LNCAP cells. The class given is functional. Particulars: read-out: ED50 (the source's name).
In data set [12] the test system is KB. Description: Cytotoxicity against vinblastine-sensitive human KB cells. The class given is functional. Conditions: read-out: ED50 (the source's name).
The subject of data set [13] is Penicillium oxalicum. Description: Antimicrobial activity against Penicillium oxalicum at 1 ug. The class given is functional. Particulars: read-out: IZ. The method, boiled down:
as §1

Data set [14] relates to Escherichia coli. Description: Antimicrobial activity against Escherichia coli at 1 ug. The class given is functional, organism-based. The method in brief:
as §1

The next data set has as its system ZR-75-1. Description: Cytotoxicity against human ZR-75-1 cells. The class given is functional. Particulars: read-out: ED50 (the source's name).
The nature of data set [15]: Selectivity index, ratio of IC50 for human KB cells to IC50 for Plasmodium falciparum D6. The class given is toxicity, cell-based. Particulars: KB cells versus Plasmodium falciparum D6, read-out: Ratio IC50. The method, boiled down: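 Plasmodium falciparum clones were assayed in vitro: D6 (chloroquine-sensitive) and W2 (chloroquine-resistant). IC50 is in μg/mL. The selectivity index is the ratio of the antimalarial to the cytotoxic activity.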

Data set [16] relates to Bacillus subtilis. Description: Antimicrobial activity against Bacillus subtilis at 0.1 ug. The class given is functional, organism-based. The method in brief:
as §1

The subject of data set [17] is KB. The experiment in a line: Cytotoxicity against vinblastine-resistant human KB cells. The class given is functional. Particulars: read-out: ED50 (the source's name). The method in brief: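 The vinblastine-resistant KB-V1 line was tested both with and without added vinblastine in the cultured tumour-cell cytotoxicity panel. Results are reported as ED50.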
For data set [18], the system named is Bacillus subtilis. The experiment in a line: Antimicrobial activity against Bacillus subtilis at 1 ug. The class given is functional, organism-based. The method, boiled down:
as §1

Data set [19] has as its system Penicillium oxalicum. Description: Antimicrobial activity against Penicillium oxalicum at 0.1 ug. The class given is functional. The method in brief:
as §1

The subject of data set [20] is Escherichia coli. The experiment in a line: Antimicrobial activity against Escherichia coli at 5 ug. The class given is functional, organism-based. The method in brief: as §1
Data set [21] relates to Plasmodium falciparum. Description: Antimalarial activity against chloroquine-resistant Plasmodium falciparum W2. The class given is functional, organism-based. The method, boiled down: as §2
Another data set deals with Lu1. Description: Cytotoxicity against human Lu1 cells. The class given is functional. Particulars: read-out: ED50 (the source's name).
Data set [22] deals with Micrococcus luteus. The experiment in a line: Antimicrobial activity against Micrococcus luteus at 0.1 ug. The class given is functional, organism-based. The method, boiled down: as §1
Data set [23] is described as follows: Inhibition of TK assessed as residual activity at 200 ug/ml. The method in brief:
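The enzyme was tyrosine kinase p56lck, with test compounds at 200 μg/mL. The read-out is the remaining enzyme activity.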

Data set [24] has as its system Escherichia coli. The experiment in a line: Antimicrobial activity against Escherichia coli at 10 ug. The class given is functional, organism-based. The method, boiled down: as §1
Data set [25] has as its system Penicillium oxalicum. Description: Antimicrobial activity against Penicillium oxalicum at 0.01 ug. The class given is functional. The method in brief:
as §1

Data set [26] in a line: Inhibition of PKC.

In brackets after ≈: the same amount, converted by molar mass. Activity calls are given as the source filed them. No cut-off for these calls is given here.

Turning to `CCC[C@@H](OC(C)=O)C1=C(Br)[C@@](OC)(C(Br)Br)OC1=O`, the result in the data set with Bacillus subtilis [1], in the data set on Bacillus subtilis [2], with Micrococcus luteus [6] and in the data set with Micrococcus luteus [9] was Active. For the same molecule, the IC50 was 5 µg/mL (≈ 10.4 µM) in the data set on Plasmodium falciparum [3] and more than 10 µg/mL in the data set on Plasmodium falciparum [21]. In addition, the outcome (in the data set on Escherichia coli [4]; in data set [8]; in the data set on Micrococcus luteus [11]; with Escherichia coli [14]; in the data set with Bacillus subtilis [16]; with Bacillus subtilis [18]) was inactive. Moreover, the result in the data set on Penicillium oxalicum [19], in the data set on Escherichia coli [20], in the data set with Micrococcus luteus [22] and with Escherichia coli [24] was inactive. Further, the zone of inhibition at 5 µg/disc in the data set on Penicillium oxalicum [5] is 14 mm. Also, in the data set with Penicillium oxalicum [7], the zone of inhibition at 10 µg/disc turned out to be 16 mm. For the same molecule, the EC50 in the data set on KB [10] was 4.1 µg/mL (≈ 8.56 µM); in the data set with LNCaP it was 3.6 µg/mL (≈ 7.52 µM); with KB [12], 3.9 µg/mL (≈ 8.14 µM); with ZR-75-1, 2.8 µg/mL (≈ 5.85 µM); in the data set on KB [17], 6.2 µg/mL (≈ 12.9 µM); in the data set with Lu1, more than 20 µg/mL. In the data set with Penicillium oxalicum [13], the zone of inhibition at 1 µg/disc turned out to be 6 mm. Moreover, the selectivity ratio in [15] is 1. For the same molecule, the Activity in data set [23] was determined as 22.7%.

Turning to `CCC[C@@H](OC(C)=O)C1=C(Br)[C@](OC)(C(Br)Br)OC1=O`, the result (with Bacillus subtilis [1]; in the data set on Bacillus subtilis [2]; in the data set on Escherichia coli [4]; with Micrococcus luteus [6]; in data set [8]; with Micrococcus luteus [9]) was inactive. The result in the data set on Micrococcus luteus [11], in the data set with Escherichia coli [14], in the data set with Bacillus subtilis [16], in the data set on Bacillus subtilis [18], in the data set with Penicillium oxalicum [19] and in the data set on Escherichia coli [20] was inactive. Besides, the result in the data set with Micrococcus luteus [22] and in the data set on Escherichia coli [24] was inactive. Further, the values for the IC50 with Plasmodium falciparum [3] and in the data set with Plasmodium falciparum [21] were 3.8 µg/mL (≈ 7.93 µM) and more than 10 µg/mL, respectively. In the data set with Penicillium oxalicum [5], the zone of inhibition at 5 µg/disc worked out at 8 mm. Besides, the zone of inhibition at 10 µg/disc in the data set with Penicillium oxalicum [7] was determined as 9 mm. The EC50 in the data set with KB [10] was 6.1 µg/mL (≈ 12.7 µM); with LNCaP it was 4.5 µg/mL (≈ 9.4 µM); with KB [12] it was 5.3 µg/mL (≈ 11.1 µM); with ZR-75-1 it was 3.8 µg/mL (≈ 7.93 µM); with KB [17] it was 6.1 µg/mL (≈ 12.7 µM); with Lu1, more than 20 µg/mL. For the same molecule, in the data set with Penicillium oxalicum [13], the zone of inhibition at 1 µg/disc worked out at 4 mm. In addition, the selectivity ratio in data set [15] stood at 2. For the same molecule, the Activity in [23] worked out at 87.5%.

For the molecule `CCCCCCCC/C=C(\Br)C(O)C(Br)Br` (stereo not given), the outcome in the data set with Bacillus subtilis [1], with Bacillus subtilis [2], in the data set with Micrococcus luteus [6], with Micrococcus luteus [9] and with Escherichia coli [24] was Active. Moreover, the outcome in the data set on Escherichia coli [4], in the data set with Micrococcus luteus [11], with Escherichia coli [14], in the data set with Bacillus subtilis [18], in the data set on Penicillium oxalicum [19] and in the data set on Escherichia coli [20] was inactive. Moreover, the outcome with Penicillium oxalicum [25] was inactive. In the data set on Penicillium oxalicum [5], the zone of inhibition at 5 µg/disc worked out at 8 mm. The zone of inhibition at 10 µg/disc in the data set on Penicillium oxalicum [7] worked out at 8 mm. In addition, in the data set on Penicillium oxalicum [13], the zone of inhibition at 1 µg/disc is 5 mm. This molecule displayed an IC50 in data set [26] not below 200 µM.
